# Tested on: Klebsiella pneumoniae
# Assay: Antibacterial activity against Klebsiella pneumoniae M6 assessed as bacterial growth inhibition incubated for overnight by microbroth dilution method
row,SMILES,MIC [µg/mL]
1,CCCCC/C=C\C/C=C\CCCCCCCCNC(=N)NCCCCN,8
2,CC/C=C\C/C=C\C/C=C\CCCCCCCCNC(=N)NCCCCN,128

# Tested on: Pseudomonas aeruginosa
# Assay: Antibacterial activity against Pseudomonas aeruginosa NCTC 13437 assessed as bacterial growth inhibition incubated for overnight by microbroth dilution method
# Type: functional
# How it was run: (§1)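 Broth microdilution in Tryptic Soy Broth. DMSO stocks were diluted in TSB as 2-fold series. Overnight TSB cultures were back-diluted to OD 0.01 and mixed 1:1 with compound. Incubation was overnight at 37 °C. MIC was the lowest concentration without visible growth (<0.1 OD600). DMSO vehicle was checked at equivalent concentrations.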
row,SMILES,MIC [µg/mL]
1,CCCCC/C=C\C/C=C\CCCCCCCCNC(=N)NCCCCN,> 64
2,CC/C=C\C/C=C\C/C=C\CCCCCCCCNC(=N)NCCCCN,> 128

# Tested on: Acinetobacter baumannii
# Assay: Synergistic antibacterial activity against Acinetobacter baumannii ATCC 17978 assessed as rifampicin MIC at <=0.25 times MIC incubated for overnight by microbroth dilution checkerboard assay
# Type: functional
# How it was run: (§2)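 Checkerboard microdilution under MIC conditions (TSB, overnight, 37 °C). Two-fold series of each agent were combined on one plate before bacteria were added, and single-agent MICs were measured on the same plate. FIC = sum of combination MIC/alone MIC for each agent, taken from the most synergistic well. Three independent repeats, mean ± SD. ≤0.5 was taken as strong synergy and 0.5–<1 as weak.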
row,SMILES,MIC [µg/mL]
1,CCCCC/C=C\C/C=C\CCCCCCCCNC(=N)NCCCCN,0.5
2,CC/C=C\C/C=C\C/C=C\CCCCCCCCNC(=N)NCCCCN,≤ 0.125

# Tested on: Pseudomonas aeruginosa
# Assay: Antibacterial activity against Pseudomonas aeruginosa PAO1 assessed as bacterial growth inhibition incubated for overnight by microbroth dilution method
# Type: functional
# How it was run: as §1
row,SMILES,MIC [µg/mL]
1,CCCCC/C=C\C/C=C\CCCCCCCCNC(=N)NCCCCN,16
2,CC/C=C\C/C=C\C/C=C\CCCCCCCCNC(=N)NCCCCN,> 128

# Tested on: Staphylococcus aureus
# Assay: Antibacterial activity against methicillin resistant Staphylococcus aureus USA 300 assessed as bacterial growth inhibition incubated for overnight by microbroth dilution method
# Type: functional
# How it was run: (§3)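 Microbroth dilution in Tryptic Soy Broth. DMSO stocks were diluted in TSB as 2-fold series. Overnight TSB cultures were back-diluted to OD 0.01 and mixed 1:1 with compound. Incubation was overnight at 37 °C. MIC is the lowest concentration with no visible growth (<0.1 OD600). DMSO at equivalent concentrations was checked.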
row,SMILES,MIC [µg/mL]
1,CCCCC/C=C\C/C=C\CCCCCCCCNC(=N)NCCCCN,8
2,CC/C=C\C/C=C\C/C=C\CCCCCCCCNC(=N)NCCCCN,4

# Tested on: Escherichia coli
# Assay: Antibacterial activity against Escherichia coli NCTC 12923 assessed as bacterial growth inhibition incubated for overnight by microbroth dilution method
# Type: functional
# How it was run: as §1
row,SMILES,MIC [µg/mL]
1,CCCCC/C=C\C/C=C\CCCCCCCCNC(=N)NCCCCN,4
2,CC/C=C\C/C=C\C/C=C\CCCCCCCCNC(=N)NCCCCN,32

# Tested on: Enterococcus faecalis
# Assay: Antibacterial activity against vancomycin resistant Enterococcus faecalis NCTC 12201 assessed as bacterial growth inhibition incubated for overnight by microbroth dilution method
# Type: functional
# How it was run: as §3
row,SMILES,MIC [µg/mL]
1,CCCCC/C=C\C/C=C\CCCCCCCCNC(=N)NCCCCN,16
2,CC/C=C\C/C=C\C/C=C\CCCCCCCCNC(=N)NCCCCN,8

# Tested on: Pseudomonas aeruginosa
# Assay: Synergistic antibacterial activity against Pseudomonas aeruginosa PAO1 assessed as fold change in rifampicin MIC at <=0.25 times MIC incubated for overnight by microbroth dilution checkerboard assay relative to rifampicin alone
# Type: functional
# How it was run: (§4)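 Checkerboard microdilution in Tryptic Soy Broth, run like the MIC assay. Overnight TSB cultures were back-diluted to OD 0.01 and added 1:1 to the combined two-fold series of both agents, then incubated overnight at 37 °C. Growth/no-growth was called at <0.1 OD600. MICs alone were read on the same plates. FIC index came from the most synergistic well; three independent repeats, mean ± SD.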
row,SMILES,fold change (FC)
1,CCCCC/C=C\C/C=C\CCCCCCCCNC(=N)NCCCCN,0
2,CC/C=C\C/C=C\C/C=C\CCCCCCCCNC(=N)NCCCCN,0

# Tested on: Acinetobacter baumannii
# Assay: Antibacterial activity against Acinetobacter baumannii AYE assessed as bacterial growth inhibition incubated for overnight by microbroth dilution method
# Type: functional
# How it was run: as §1
row,SMILES,MIC [µg/mL]
1,CCCCC/C=C\C/C=C\CCCCCCCCNC(=N)NCCCCN,8
2,CC/C=C\C/C=C\C/C=C\CCCCCCCCNC(=N)NCCCCN,128

# Tested on: Klebsiella pneumoniae
# Assay: Synergistic antibacterial activity against Klebsiella pneumoniae NCTC 13368 assessed as rifampicin MIC at <=0.25 times MIC incubated for overnight by microbroth dilution checkerboard assay
# Type: functional
# How it was run: as §2
row,SMILES,MIC [µg/mL]
1,CCCCC/C=C\C/C=C\CCCCCCCCNC(=N)NCCCCN,16
2,CC/C=C\C/C=C\C/C=C\CCCCCCCCNC(=N)NCCCCN,≤ 0.125

# Tested on: Klebsiella pneumoniae
# Assay: Synergistic antibacterial activity against […] Klebsiella pneumoniae M6 assessed as rifampicin MIC at <=0.25 times MIC incubated for overnight by microbroth dilution checkerboard assay
# Type: functional
# How it was run: (§5)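 Checkerboard run under the MIC conditions (TSB, overnight, 37 °C). Antibiotic and lipoguanidine 2-fold series were combined on one plate before bacteria were added. Growth/no-growth was scored as for the MIC (<0.1 OD600). Single-agent MICs were measured on the same plates. Three independent repeats were done.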
row,SMILES,MIC [µg/mL]
1,CCCCC/C=C\C/C=C\CCCCCCCCNC(=N)NCCCCN,4
2,CC/C=C\C/C=C\C/C=C\CCCCCCCCNC(=N)NCCCCN,≤ 0.125

# Tested on: Staphylococcus aureus
# Assay: Antibacterial activity against methicillin resistant Staphylococcus aureus NCTC 13616 assessed as bacterial growth inhibition incubated for overnight by microbroth dilution method
# Type: functional
# How it was run: as §3
row,SMILES,MIC [µg/mL]
1,CCCCC/C=C\C/C=C\CCCCCCCCNC(=N)NCCCCN,16
2,CC/C=C\C/C=C\C/C=C\CCCCCCCCNC(=N)NCCCCN,8

# Tested on: Escherichia coli
# Assay: Synergistic antibacterial activity against Escherichia coli NCTC 12923 assessed as fold change in rifampicin MIC at <=0.25 times MIC incubated for overnight by microbroth dilution checkerboard assay relative to rifampicin alone
# Type: functional
# How it was run: as §2
row,SMILES,fold change (FC)
1,CCCCC/C=C\C/C=C\CCCCCCCCNC(=N)NCCCCN,0
2,CC/C=C\C/C=C\C/C=C\CCCCCCCCNC(=N)NCCCCN,>=4

# Tested on: Acinetobacter baumannii
# Assay: Synergistic antibacterial activity against Acinetobacter baumannii AYE assessed as rifampicin MIC at <=0.25 times MIC incubated for overnight by microbroth dilution checkerboard assay
# Type: functional
# How it was run: as §2
row,SMILES,MIC [µg/mL]
1,CCCCC/C=C\C/C=C\CCCCCCCCNC(=N)NCCCCN,0.25
2,CC/C=C\C/C=C\C/C=C\CCCCCCCCNC(=N)NCCCCN,≤ 0.125

# Tested on: Enterococcus faecium
# Assay: Antibacterial activity against vancomycin resistant Enterococcus faecium NCTC 12204 assessed as bacterial growth inhibition incubated for overnight by microbroth dilution method
# Type: functional
# How it was run: as §3
row,SMILES,MIC [µg/mL]
1,CCCCC/C=C\C/C=C\CCCCCCCCNC(=N)NCCCCN,16
2,CC/C=C\C/C=C\C/C=C\CCCCCCCCNC(=N)NCCCCN,8

# Tested on: Escherichia coli
# Assay: Synergistic antibacterial activity against Escherichia coli NCTC 12923 assessed as rifampicin MIC at <=0.25 times MIC incubated for overnight by microbroth dilution checkerboard assay
# Type: functional
# How it was run: as §2
row,SMILES,MIC [µg/mL]
1,CCCCC/C=C\C/C=C\CCCCCCCCNC(=N)NCCCCN,8
2,CC/C=C\C/C=C\C/C=C\CCCCCCCCNC(=N)NCCCCN,1

# Tested on: Acinetobacter baumannii
# Assay: Antibacterial activity against Acinetobacter baumannii ATCC 17978 assessed as bacterial growth inhibition incubated for overnight by microbroth dilution method
# Type: functional
# How it was run: as §1
row,SMILES,MIC [µg/mL]
1,CCCCC/C=C\C/C=C\CCCCCCCCNC(=N)NCCCCN,8
2,CC/C=C\C/C=C\C/C=C\CCCCCCCCNC(=N)NCCCCN,128

# Tested on: Staphylococcus aureus
# Assay: Antibacterial activity against methicillin sensitive Staphylococcus aureus 1199B assessed as bacterial growth inhibition incubated for overnight by microbroth dilution method
# Type: functional
# How it was run: as §3
row,SMILES,MIC [µg/mL]
1,CCCCC/C=C\C/C=C\CCCCCCCCNC(=N)NCCCCN,16
2,CC/C=C\C/C=C\C/C=C\CCCCCCCCNC(=N)NCCCCN,8

# Tested on: Staphylococcus aureus
# Assay: Antibacterial activity against methicillin sensitive Staphylococcus aureus ATCC 9144 assessed as bacterial growth inhibition incubated for overnight by microbroth dilution method
# Type: functional
# How it was run: as §3
row,SMILES,MIC [µg/mL]
1,CCCCC/C=C\C/C=C\CCCCCCCCNC(=N)NCCCCN,8
2,CC/C=C\C/C=C\C/C=C\CCCCCCCCNC(=N)NCCCCN,8

# Tested on: Pseudomonas aeruginosa
# Assay: Synergistic antibacterial activity against Pseudomonas aeruginosa PAO1 assessed as rifampicin MIC at <=0.25 times MIC incubated for overnight by microbroth dilution checkerboard assay
# Type: functional
# How it was run: as §4
row,SMILES,MIC [µg/mL]
1,CCCCC/C=C\C/C=C\CCCCCCCCNC(=N)NCCCCN,16
2,CC/C=C\C/C=C\C/C=C\CCCCCCCCNC(=N)NCCCCN,16

# Tested on: Acinetobacter baumannii
# Assay: Synergistic antibacterial activity against Acinetobacter baumannii ATCC 17978 assessed as fold change in rifampicin MIC at <=0.25 times MIC incubated for overnight by microbroth dilution checkerboard assay relative to rifampicin alone
# Type: functional
# How it was run: as §2
row,SMILES,fold change (FC)
1,CCCCC/C=C\C/C=C\CCCCCCCCNC(=N)NCCCCN,>=4
2,CC/C=C\C/C=C\C/C=C\CCCCCCCCNC(=N)NCCCCN,>=4

# Tested on: Enterococcus faecalis
# Assay: Antibacterial activity against vancomycin sensitive Enterococcus faecalis NCTC 775 assessed as bacterial growth inhibition incubated for overnight by microbroth dilution method
row,SMILES,MIC [µg/mL]
1,CCCCC/C=C\C/C=C\CCCCCCCCNC(=N)NCCCCN,32
2,CC/C=C\C/C=C\C/C=C\CCCCCCCCNC(=N)NCCCCN,8

# Tested on: Pseudomonas aeruginosa
# Assay: Synergistic antibacterial activity against Pseudomonas aeruginosa NCTC 13437 assessed as fold change in rifampicin MIC at <=0.25 times MIC incubated for overnight by microbroth dilution checkerboard assay relative to rifampicin alone
# Type: functional
# How it was run: as §4
row,SMILES,fold change (FC)
1,CCCCC/C=C\C/C=C\CCCCCCCCNC(=N)NCCCCN,0
2,CC/C=C\C/C=C\C/C=C\CCCCCCCCNC(=N)NCCCCN,0

# Tested on: Klebsiella pneumoniae
# Assay: Synergistic antibacterial activity against Klebsiella pneumoniae NCTC 13368 assessed as fold change in rifampicin MIC at <=0.25 times MIC incubated for overnight by microbroth dilution checkerboard assay relative to rifampicin alone
# Type: functional
# How it was run: as §5
row,SMILES,fold change (FC)
1,CCCCC/C=C\C/C=C\CCCCCCCCNC(=N)NCCCCN,0
2,CC/C=C\C/C=C\C/C=C\CCCCCCCCNC(=N)NCCCCN,>=4

# Tested on: Acinetobacter baumannii
# Assay: Synergistic antibacterial activity against Acinetobacter baumannii AYE assessed as fold change in rifampicin MIC at <=0.25 times MIC incubated for overnight by microbroth dilution checkerboard assay relative to rifampicin alone
# Type: functional
# How it was run: as §2
row,SMILES,fold change (FC)
1,CCCCC/C=C\C/C=C\CCCCCCCCNC(=N)NCCCCN,>=4
2,CC/C=C\C/C=C\C/C=C\CCCCCCCCNC(=N)NCCCCN,>=4

# Tested on: Klebsiella pneumoniae
# Assay: Antibacterial activity against ESBL Klebsiella pneumoniae NCTC 13368 assessed as bacterial growth inhibition incubated for overnight by microbroth dilution method
row,SMILES,MIC [µg/mL]
1,CCCCC/C=C\C/C=C\CCCCCCCCNC(=N)NCCCCN,16
2,CC/C=C\C/C=C\C/C=C\CCCCCCCCNC(=N)NCCCCN,> 128

# Tested on: Pseudomonas aeruginosa
# Assay: Synergistic antibacterial activity against Pseudomonas aeruginosa NCTC 13437 assessed as rifampicin MIC at <=0.25 times MIC incubated for overnight by microbroth dilution checkerboard assay
# Type: functional
# How it was run: as §4
row,SMILES,MIC [µg/mL]
1,CCCCC/C=C\C/C=C\CCCCCCCCNC(=N)NCCCCN,16
2,CC/C=C\C/C=C\C/C=C\CCCCCCCCNC(=N)NCCCCN,16

# — ChEMBL document CHEMBL5357066, “Development of Novel Membrane Disrupting Lipoguanidine Compounds Sensitizing Gram-Negative Bacteria to Antibiotics” (ACS Med Chem Lett, 2024)
